“And” between values parts separate entries of the source, which are not always exact repeats. Equal values may be shown once.
Test system: U2OS
Assay: Multiplex assay against U2OS
Type: toxicity, cell-based
Conditions: human
Outline: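 Live cells carried four stains from seeding: Hoechst33342, BioTracker Green Microtubule Cytoskeleton Dye, MitoTracker Red and Annexin V Alexa Fluor 680. They were imaged on a CQ1 microscope at 37°C and 5% CO2 after compound addition. Using CellPathfinder machine-learning gating, cells were split into Hoechst high-intensity objects or normal cells, normal cells into healthy, pyknosed or fragmented nuclei, and pyknosed cells into mitotic or apoptotic; tubulin, mitochondrial-mass and membrane-permeability phenotypes are per cents of healthy-nucleus cells.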

[1] = 12 h, 1 µM, compound concentration 1 uM
[2] = 12 h, 10 µM, compound concentration 10 uM
[3] = 24 h, 1 µM, compound concentration 1 uM
[4] = 24 h, 10 µM, compound concentration 10 uM
[5] = 48 h, 1 µM, compound concentration 1 uM
[6] = 48 h, 10 µM, compound concentration 10 uM

CC(=O)Nc1cccc2c1c(Sc1ccc(Cl)cc1)c(C)n2CC(=O)O [AZD1981]
Population Apoptotic (%) [1]: 68% and 83%
Population Fragmented Nuclei (%) [1]: 24% and 16%
Population Healthy Nuclei (%) [1]: 68% and 76%
Population Hoechst High Intensity Objects (%) [1]: 3% and 1%
Population Membrane Permeable-Phenotype (%) [1]: 3% and 6%
Population Mitochondria Different-Phenotype (%) [1]: 0% and 1%
Population Mitotic Cells (%) [1]: 31% and 16%
Population Normal (%) [1]: 96% and 98%
Population Pyknosed Nuclei (%) [1]: 6% and 7%
Population Tubulin-Different-Phenotype (%) [1]: 2% and 3%
Population Apoptotic (%) [2]: 83% and 80%
Population Fragmented Nuclei (%) [2]: 25% and 19%
Population Healthy Nuclei (%) [2]: 66% and 76%
Population Hoechst High Intensity Objects (%) [2]: 2% and 3%
Population Membrane Permeable-Phenotype (%) [2]: 8% and 10%
Population Mitochondria Different-Phenotype (%) [2]: 0% and 3%
Population Mitotic Cells (%) [2]: 16% and 20%
Population Normal (%) [2]: 97% and 96%
Population Pyknosed Nuclei (%) [2]: 7% and 4%
Population Tubulin-Different-Phenotype (%) [2]: 1% and 5%
Total Cell Count [2]: 231 and 122
Population Apoptotic (%) [3]: 91% and 50%
Population Fragmented Nuclei (%) [3]: 25% and 16%
Population Healthy Nuclei (%) [3]: 66% and 82%
Population Hoechst High Intensity Objects (%) [3]: 2% and 0%
Population Membrane Permeable-Phenotype (%) [3]: 5% and 4%
Population Mitochondria Different-Phenotype (%) [3]: 1% and 3%
Population Normal (%) [3]: 97% and 100%
Population Pyknosed Nuclei (%) [3]: 8% and 1%
Population Tubulin-Different-Phenotype (%) [3]: 3% and 0%
Total Cell Count [3]: 289 and 106
Population Apoptotic (%) [4]: 88% and 100%
Population Fragmented Nuclei (%) [4]: 23% and 14%
Population Healthy Nuclei (%) [4]: 66% and 77%
Population Hoechst High Intensity Objects (%) [4]: 0%
Population Membrane Permeable-Phenotype (%) [4]: 6% and 3%
Population Mitochondria Different-Phenotype (%) [4]: 2% and 4%
Population Mitotic Cells (%) [4]: 11% and 0%
Population Normal (%) [4]: 99%
Population Pyknosed Nuclei (%) [4]: 9% and 8%
Population Tubulin-Different-Phenotype (%) [4]: 2% and 0%
Total Cell Count [4]: 266 and 125
Population Apoptotic (%) [5]: 91% and 81%
Population Fragmented Nuclei (%) [5]: 16% and 9%
Population Healthy Nuclei (%) [5]: 74% and 82%
Population Hoechst High Intensity Objects (%) [5]: 1% and 3%
Population Membrane Permeable-Phenotype (%) [5]: 6%
Population Mitochondria Different-Phenotype (%) [5]: 2% and 0%
Population Mitotic Cells (%) [5]: 8% and 18%
Population Normal (%) [5]: 98% and 96%
Population Pyknosed Nuclei (%) [5]: 9% and 7%
Population Tubulin-Different-Phenotype (%) [5]: 4% and 1%
Total Cell Count [5]: 375 and 144
Population Apoptotic (%) [6]: 100% and 85%
Population Fragmented Nuclei (%) [6]: 18% and 14%
Population Healthy Nuclei (%) [6]: 75% and 73%
Population Hoechst High Intensity Objects (%) [6]: 2% and 1%
Population Membrane Permeable-Phenotype (%) [6]: 7%
Population Mitochondria Different-Phenotype (%) [6]: 2% and 4%
Population Mitotic Cells (%) [6]: 0% and 15%
Population Normal (%) [6]: 97% and 98%
Population Pyknosed Nuclei (%) [6]: 5% and 11%
Population Tubulin-Different-Phenotype (%) [6]: 4%
Total Cell Count [6]: 366 and 171

Cc1cc(Nc2ncc(Cl)c(Nc3ccccc3S(=O)(=O)C(C)C)n2)c(OC(C)C)cc1C1CCNCC1 [CERITINIB]
Population Apoptotic (%) [1]: 28.57% and 18.75%
Population Fragmented Nuclei (%) [1]: 3.31% and 3.57%
Population Healthy Nuclei (%) [1]: 78.68% and 58.33%
Population Hoechst High Intensity Objects (%) [1]: 0%
Population Membrane Permeable-Phenotype (%) [1]: 17.76% and 17.35%
Population Mitotic Cells (%) [1]: 71.43% and 81.25%
Population Normal (%) [1]: 100%
Population Pyknosed Nuclei (%) [1]: 18.01% and 38.1%
Population Tubulin-Different-Phenotype (%) [1]: 40.65% and 72.45%
Total Cell Count [1]: 272 and 168
Population Apoptotic (%) [2]: 77.85% and 68.91%
Population Fragmented Nuclei (%) [2]: 0.93% and 0.8%
Population Healthy Nuclei (%) [2]: 3.43% and 4%
Population Hoechst High Intensity Objects (%) [2]: 0%
Population Membrane Permeable-Phenotype (%) [2]: 36.36% and 80%
Population Mitochondria Different-Phenotype (%) [2]: 0%
Population Mitotic Cells (%) [2]: 22.15% and 31.09%
Population Normal (%) [2]: 100%
Population Pyknosed Nuclei (%) [2]: 95.64% and 95.2%
Population Tubulin-Different-Phenotype (%) [2]: 72.73% and 60%
Total Cell Count [2]: 321 and 125
Population Apoptotic (%) [3]: 29.58% and 27.12%
Population Fragmented Nuclei (%) [3]: 2.58% and 2.73%
Population Healthy Nuclei (%) [3]: 77.08% and 65.03%
Population Hoechst High Intensity Objects (%) [3]: 0.29% and 0%
Population Membrane Permeable-Phenotype (%) [3]: 4.09% and 6.72%
Population Mitotic Cells (%) [3]: 70.42% and 72.88%
Population Normal (%) [3]: 99.71% and 100%
Population Pyknosed Nuclei (%) [3]: 20.34% and 32.24%
Population Tubulin-Different-Phenotype (%) [3]: 29% and 47.06%
Total Cell Count [3]: 350 and 183
Population Apoptotic (%) [4]: 83.51% and 81.55%
Population Fragmented Nuclei (%) [4]: 1.89% and 2.42%
Population Healthy Nuclei (%) [4]: 6.6% and 14.52%
Population Hoechst High Intensity Objects (%) [4]: 0%
Population Membrane Permeable-Phenotype (%) [4]: 23.81% and 50%
Population Mitochondria Different-Phenotype (%) [4]: 9.52% and 5.56%
Population Mitotic Cells (%) [4]: 16.49% and 18.45%
Population Normal (%) [4]: 100%
Population Pyknosed Nuclei (%) [4]: 91.51% and 83.06%
Population Tubulin-Different-Phenotype (%) [4]: 71.43% and 33.33%
Total Cell Count [4]: 318 and 124
Population Apoptotic (%) [5]: 50% and 61.97%
Population Fragmented Nuclei (%) [5]: 3.8% and 3.81%
Population Healthy Nuclei (%) [5]: 77.4% and 62.38%
Population Hoechst High Intensity Objects (%) [5]: 0.2% and 0%
Population Membrane Permeable-Phenotype (%) [5]: 1.55% and 4.58%
Population Mitotic Cells (%) [5]: 50% and 38.03%
Population Normal (%) [5]: 99.8% and 100%
Population Pyknosed Nuclei (%) [5]: 18.8% and 33.81%
Total Cell Count [5]: 501 and 210
Population Apoptotic (%) [6]: 89.1% and 93.88%
Population Fragmented Nuclei (%) [6]: 2.94% and 5.04%
Population Healthy Nuclei (%) [6]: 46.08% and 53.78%
Population Hoechst High Intensity Objects (%) [6]: 0%
Population Mitochondria Different-Phenotype (%) [6]: 7.09% and 10.94%
Population Mitotic Cells (%) [6]: 10.9% and 6.12%
Population Normal (%) [6]: 100%
Population Pyknosed Nuclei (%) [6]: 50.98% and 41.18%
Population Tubulin-Different-Phenotype (%) [6]: 46.1% and 31.25%
Total Cell Count [6]: 306 and 119

CN1C[C@H](C(=O)N[C@]2(C)O[C@@]3(O)[C@@H]4CCCN4C(=O)[C@H](Cc4ccccc4)N3C2=O)C[C@@H]2c3cccc4[nH]cc(c34)C[C@H]21.CS(=O)(=O)O [DIHYDROERGOTAMINE MESYLATE]
Population Apoptotic (%) [1]: 82% and 84%
Population Fragmented Nuclei (%) [1]: 24% and 23%
Population Healthy Nuclei (%) [1]: 65% and 63%
Population Hoechst High Intensity Objects (%) [1]: 1%
Population Membrane Permeable-Phenotype (%) [1]: 6% and 14%
Population Mitochondria Different-Phenotype (%) [1]: 2% and 1%
Population Mitotic Cells (%) [1]: 17% and 15%
Population Normal (%) [1]: 98%
Population Pyknosed Nuclei (%) [1]: 10% and 13%
Population Tubulin-Different-Phenotype (%) [1]: 2% and 7%
Total Cell Count [1]: 233 and 101
Population Apoptotic (%) [2]: 71% and 100%
Population Fragmented Nuclei (%) [2]: 19%
Population Healthy Nuclei (%) [2]: 73% and 77%
Population Hoechst High Intensity Objects (%) [2]: 2% and 1%
Population Membrane Permeable-Phenotype (%) [2]: 5%
Population Mitochondria Different-Phenotype (%) [2]: 1% and 0%
Population Normal (%) [2]: 97% and 98%
Population Pyknosed Nuclei (%) [2]: 7% and 2%
Population Tubulin-Different-Phenotype (%) [2]: 3% and 0%
Total Cell Count [2]: 298 and 144
Population Apoptotic (%) [3]: 89% and 100%
Population Fragmented Nuclei (%) [3]: 23% and 21%
Population Healthy Nuclei (%) [3]: 67% and 65%
Population Hoechst High Intensity Objects (%) [3]: 0% and 1%
Population Membrane Permeable-Phenotype (%) [3]: 2% and 8%
Population Mitochondria Different-Phenotype (%) [3]: 0% and 2%
Population Mitotic Cells (%) [3]: 10% and 0%
Population Normal (%) [3]: 99% and 98%
Population Pyknosed Nuclei (%) [3]: 9% and 13%
Population Tubulin-Different-Phenotype (%) [3]: 2% and 4%
Total Cell Count [3]: 307 and 132
Population Apoptotic (%) [4]: 88% and 92%
Population Fragmented Nuclei (%) [4]: 18% and 16%
Population Healthy Nuclei (%) [4]: 73% and 75%
Population Hoechst High Intensity Objects (%) [4]: 1%
Population Membrane Permeable-Phenotype (%) [4]: 4%
Population Mitochondria Different-Phenotype (%) [4]: 2%
Population Mitotic Cells (%) [4]: 11% and 7%
Population Normal (%) [4]: 98%
Population Pyknosed Nuclei (%) [4]: 8%
Population Tubulin-Different-Phenotype (%) [4]: 2% and 1%
Total Cell Count [4]: 337 and 163
Population Apoptotic (%) [5]: 80% and 90%
Population Fragmented Nuclei (%) [5]: 14% and 11%
Population Healthy Nuclei (%) [5]: 78% and 76%
Population Hoechst High Intensity Objects (%) [5]: 2% and 1%
Population Membrane Permeable-Phenotype (%) [5]: 2% and 6%
Population Mitochondria Different-Phenotype (%) [5]: 2%
Population Mitotic Cells (%) [5]: 19% and 10%
Population Normal (%) [5]: 97% and 98%
Population Pyknosed Nuclei (%) [5]: 7% and 11%
Population Tubulin-Different-Phenotype (%) [5]: 1% and 4%
Total Cell Count [5]: 427 and 173
Population Apoptotic (%) [6]: 95% and 100%
Population Fragmented Nuclei (%) [6]: 14% and 19%
Population Healthy Nuclei (%) [6]: 75% and 72%
Population Hoechst High Intensity Objects (%) [6]: 3%
Population Membrane Permeable-Phenotype (%) [6]: 7% and 3%
Population Mitochondria Different-Phenotype (%) [6]: 3% and 1%
Population Mitotic Cells (%) [6]: 4% and 0%
Population Normal (%) [6]: 96%
Population Pyknosed Nuclei (%) [6]: 9% and 8%
Population Tubulin-Different-Phenotype (%) [6]: 3% and 2%
Total Cell Count [6]: 452 and 217

From ChEMBL document CHEMBL5724801, “EUbOPEN Chemogenomics Library - Multiplex” (2024)
